Experimental data: ChEMBL document CHEMBL4513216, “Probing the Open Global Health Chemical Diversity Library for Multistage-Active Starting Points for Next-Generation Antimalarials” (ACS Infect Dis, 2020)

Test: Toxicity liver stage against HepG2, at 10uM
Format: cell-based
Parameters: test concentration 10 uM, cell line HepG2-A16-CD81EGFP
Conditions: human, HepG2-A16-CD81EGFP cells; read-out: INHIBITION
In short: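 Uninfected HepG2-A16-CD81EGFP cells, 3 × 10^3 per well, 1536-well, plated on prespotted compound at 10 μM final, parasite-free screening media added to match infected plates; puromycin 10 μM positive, DMSO 0.5% negative; run in parallel with 48 h PbLuc assay at 37 °C, 5% CO2; viability by CellTiter-Glo luminescence, normalized to controls.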

COc1nn(C)cc1C(=O)N1CCC(C)CC1
cytotoxicity at 10 µM: 5.97%

Cc1cnc(N2CCC3(CC2)CCN(c2cncnc2)C3=O)nc1
cytotoxicity at 10 µM: -13%

O=C(c1ccccn1)N1CCN(c2cnnc(N3CCCC3)c2)CC1
cytotoxicity at 10 µM: 4.74%

N#Cc1ccccc1N1CCCN(C(=O)CCc2nccs2)CC1
cytotoxicity at 10 µM: -2.12%

OC1CCN(c2ccc(CNc3nc4ccccc4s3)cc2F)CC1
cytotoxicity at 10 µM: 1.71%

CCCc1cc(=O)[nH]c(-c2cccc(CN3CCCCCC3)c2)n1
cytotoxicity at 10 µM: -4.09%

O=S(=O)(C1CC1)N1CCn2cc(CNc3ccccn3)nc2C1
cytotoxicity at 10 µM: 8.04%

CCc1nc(-c2cncnc2C2CCCNC2)no1 (configuration not stated)
cytotoxicity at 10 µM: 1.73%

CCn1c(Cn2cncn2)nnc1C1CCN(Cc2ccc(C)o2)CC1
cytotoxicity at 10 µM: -12.9%

COCCN(C)C(=O)Nc1ccc2c(ccn2CC(=O)N(C)C)c1
cytotoxicity at 10 µM: 6.71%

CC1CCN(C(=O)c2cccc3ncccc23)CC1
cytotoxicity at 10 µM: 4.21%

COCC(=O)NC1(c2cccc(C(F)(F)F)c2)CCC1
cytotoxicity at 10 µM: -50%

CCn1cnnc1C1CCN(C(=O)COc2ccc(Cl)cc2)CC1
cytotoxicity at 10 µM: -3.39%

CN1[C@H](CN2CCCC2)C[C@@H]2CN(Cc3ccoc3)CC[C@@H]21
cytotoxicity at 10 µM: -160%

Cc1noc(C)c1CN1CC[C@H]2C[C@@H](c3nccs3)O[C@@H]2C1
cytotoxicity at 10 µM: -5.33%

CCc1cnc(N2C[C@@H]3C[C@H](C(=O)N4CCOCC4)[C@H](C2)O3)nc1
cytotoxicity at 10 µM: -104%

CCOc1cccc(C(=O)Nc2ccn(CC)n2)c1
cytotoxicity at 10 µM: 8.19%

Cc1ccc(C(=O)N(C)Cc2csc(C)n2)c(=O)[nH]1
cytotoxicity at 10 µM: 3.97%

CN(C)CC1CN(Cc2nnc(-c3ccccc3Cl)o2)CCO1 (configuration not stated)
cytotoxicity at 10 µM: 1.56%

Cc1cc2n(n1)CC(CNCc1ccc(OCC3CC3)nc1)CN2 (configuration not stated)
cytotoxicity at 10 µM: -8.42%

Cn1cc(CCNC(=O)N2CCCC(c3nncn3C)C2)cn1 (configuration not stated)
cytotoxicity at 10 µM: -4.41%

COc1c(CNCc2cccnc2N2CCN(C)CC2)c(C)nn1C
cytotoxicity at 10 µM: -134%

Cc1ccn(CCNC(=O)C2CCN(S(=O)(=O)c3ccc(F)cc3)C2)n1 (configuration not stated)
cytotoxicity at 10 µM: -24.5%

Fc1ccc(NCc2ccncc2)c(OC(F)F)c1
cytotoxicity at 10 µM: 10.5%

CC(CNC(=O)C1(c2ccc(F)cc2)CC1)CN1CCCC1=O (configuration not stated)
cytotoxicity at 10 µM: -8.26%

Cc1cnn(CCNCCCOc2ccc(C#N)cc2)c1
cytotoxicity at 10 µM: -0.222%

Cc1ccc(C(=O)N2CCC3(CC2)CC(c2cnn(C)c2)CO3)cn1 (configuration not stated)
cytotoxicity at 10 µM: -69.5%

O=S1(=O)COCCN1Cc1ccc(F)c(F)c1
cytotoxicity at 10 µM: 3.42%

O=S(=O)(c1ccc(C(F)(F)F)cc1)N1CCC(OCc2ccccn2)C1 (configuration not stated)
cytotoxicity at 10 µM: 1.22%

Cn1cc(N2CCCC(SCc3nc(C4CC4)no3)C2=O)cn1 (configuration not stated)
cytotoxicity at 10 µM: 21.8%

CCOc1cccc(NC(=O)c2cnc(C)cn2)n1
cytotoxicity at 10 µM: 4.14%

CCc1cc(=O)[nH]c2nnc(SCC(=O)OC)n12
cytotoxicity at 10 µM: -16.6%

CCOCC1CN(Cc2ccco2)Cc2ccnn2C1 (configuration not stated)
cytotoxicity at 10 µM: -149%

NS(=O)(=O)CCCC(=O)N1CCC2(CC1)c1ccccc1CC2O (configuration not stated)
cytotoxicity at 10 µM: 4.71%

Cc1nc(C)n(CC2CCCCN2CC(=O)NCc2ccccn2)n1 (configuration not stated)
cytotoxicity at 10 µM: 2.07%

Cc1noc(CN(Cc2cccc(C#N)c2)Cc2cccs2)n1
cytotoxicity at 10 µM: 3.8%

O=C(c1ccncc1)N1C[C@H]2CC[C@@H](C1)N(C(=O)C1CCCC1)C2
cytotoxicity at 10 µM: 6.77%

COCc1ccc(C(=O)N2CCC(c3cc4nccnc4[nH]3)CC2)cc1
cytotoxicity at 10 µM: -39%

O=C1CCCC2(CCN(C(=O)c3cnccn3)CC2)N1
cytotoxicity at 10 µM: -12.9%

CCN1CC[C@@]2(C(=O)N(C)C)CCN(S(=O)(=O)c3ccccc3)CC[C@@H]12
cytotoxicity at 10 µM: 1.26%

CC(C)c1cnc(CN(C)C2CCN(CCCc3cnn(C)c3)C2)o1 (configuration not stated)
cytotoxicity at 10 µM: -13.3%

CCOCCN1CCN(c2ccc(CN(C)C)cn2)CC1
cytotoxicity at 10 µM: -4.11%

CC(C)n1nnnc1-c1ccc(NC(=O)CCC(F)(F)F)cc1F
cytotoxicity at 10 µM: -2.5%

O=S(=O)(Cc1ccc(F)c(Cl)c1)NCCOc1cccnc1
cytotoxicity at 10 µM: -49.9%

COCc1nc(CNc2cc(C)nc(-c3ccccc3)n2)no1
cytotoxicity at 10 µM: 7.06%

COCC1CN(Cc2ccncc2)Cc2nn(C)cc21 (configuration not stated)
cytotoxicity at 10 µM: -74.1%

Cc1ccc(CN2CCC3(CC2)C(c2ccccc2)CC(=O)N3C)o1 (configuration not stated)
cytotoxicity at 10 µM: -101%

CC(C)Cc1nc(CO)n(-c2ccc3c(c2)OCCO3)n1
cytotoxicity at 10 µM: -1.86%

CC(C)NC(=O)N1CCN(S(=O)(=O)C2CC2)CC2(CC(=O)N(C)C2)C1 (configuration not stated)
cytotoxicity at 10 µM: 1.11%

Cc1ccc(C)n1C(C)C(=O)N1CCCN(Cc2cscn2)CC1 (configuration not stated)
cytotoxicity at 10 µM: -8.36%

COc1ccccc1OC1CCN(C(=O)c2cnc(C)cc2C)CC1
cytotoxicity at 10 µM: 4.36%

CSC(C)(C)CNC(=O)NC1CCN(CC(F)F)CC1
cytotoxicity at 10 µM: -5.12%

Cn1cc(I)c(C(=O)NCCCn2cc(Br)cn2)n1
cytotoxicity at 10 µM: 6.54%

O=C(NCCN1CCOCC1)C1=NOC2(CCN(Cc3nccs3)C2)C1 (configuration not stated)
cytotoxicity at 10 µM: -79.3%

CN(Cc1ccc(Cl)s1)C(=O)CN(C)C1CCc2ccccc21 (configuration not stated)
cytotoxicity at 10 µM: 18.1%

CCOCCNC(=O)c1cccc(S(=O)(=O)NC[C@@H]2C[C@H](F)CN2)c1
cytotoxicity at 10 µM: -18.8%

CCOCC(O)CN1CCN(C(=O)Cc2ccc(C)nc2)CC1 (configuration not stated)
cytotoxicity at 10 µM: -4.97%

O=c1c2ccccc2cnn1Cc1cncn1C1CC1
cytotoxicity at 10 µM: 3.72%

COCC1CN(Cc2ccoc2)Cc2nn(C)cc21 (configuration not stated)
cytotoxicity at 10 µM: -81.7%

CC[C@H]1NCCC[C@]12CCC(=O)N2Cc1ccncc1
cytotoxicity at 10 µM: 6.29%

CC(c1nc(C2CC2)no1)N1CCN(CCOCC(F)(F)F)CC1 (configuration not stated)
cytotoxicity at 10 µM: -8.6%

CC(C)c1cc(N2CCC[C@H](N)C2)n2nccc2n1
cytotoxicity at 10 µM: -5.42%

COCCN(C)c1nc(-c2ccncc2)nc2c1CCN(C(C)=O)C2
cytotoxicity at 10 µM: -2.16%

CCN1CCCC(C)(C(=O)NCCc2nnc(C)[nH]2)C1 (configuration not stated)
cytotoxicity at 10 µM: 1.1%

CCS(=O)(=O)N1CCOC2(COCCN(C(C)=O)C2)C1 (configuration not stated)
cytotoxicity at 10 µM: 15.7%

CSCCC1c2nc[nH]c2CCN1Cc1[nH]c2ccc(F)cc2c1C (configuration not stated)
cytotoxicity at 10 µM: -5.65%

COCC(=O)N1C[C@H]2CN(Cc3cccc(F)c3)C(=O)[C@H]2C1
cytotoxicity at 10 µM: -83.5%

CCCn1cnnc1CN(C)C(=O)C1CCCN(C2CCN(C)CC2)C1 (configuration not stated)
cytotoxicity at 10 µM: -6.58%

CN(C)CCSc1ccc(NC(=O)c2nccn3ccnc23)cc1
cytotoxicity at 10 µM: -6.25%

CCc1ccc(C2CC(=O)Nc3cc(NS(C)(=O)=O)ccc32)o1 (configuration not stated)
cytotoxicity at 10 µM: 86%

Cc1noc(CNc2cccc(C(=O)N3CCCC(O)C3)c2)n1 (configuration not stated)
cytotoxicity at 10 µM: -0.961%

O=C(NC1CC1)[C@@H]1CCO[C@@H]2CCN(C3CCOCC3)C[C@H]21
cytotoxicity at 10 µM: -9.99%

O=C(CCn1ccc2ccccc21)Nc1ccnn1CC1CCOC1 (configuration not stated)
cytotoxicity at 10 µM: 2.56%

O=C([C@H]1COC[C@H]2CN(CC3CCCC3)C[C@H]21)N1CCOCC1
cytotoxicity at 10 µM: 20.5%

Cc1ccc(C(NC(=O)CN2CCc3c(ncn3C)C2)C2CC2)cc1 (configuration not stated)
cytotoxicity at 10 µM: -2.43%

Cc1ccc(N2CCC3(CCN(C(N)=O)CC3)CC2)nn1
cytotoxicity at 10 µM: 1.62%

O=C(c1cccc2[nH]ncc12)N1CCCC1c1noc(C2CC2)n1 (configuration not stated)
cytotoxicity at 10 µM: -2.91%

CS(=O)(=O)NCCCN1CCCC1c1ccsc1 (configuration not stated)
cytotoxicity at 10 µM: 2.85%

Cc1cc(CN(CCO)c2ccc(Br)cc2)on1
cytotoxicity at 10 µM: 1.78%

Cc1cnn(CC2CCCN2C(=O)c2cc(C)no2)c1 (configuration not stated)
cytotoxicity at 10 µM: -0.194%

CC(C)NC(=O)CNC(C)COc1ccccc1 (configuration not stated)
cytotoxicity at 10 µM: -5.66%

COc1cc(C)nc(N2CCN(C(=O)CN(C)C(C)C)CC2)n1
cytotoxicity at 10 µM: -14.6%

Cc1cc(N(C)C)nc(N2CCN(Cc3nccn3C)CC2)n1
cytotoxicity at 10 µM: -4.05%

Cc1nc(C#N)c(N2CCC(c3nc(-c4ccccc4)no3)CC2)o1
cytotoxicity at 10 µM: -7.41%

Cc1sc2c(C3CCCN(S(C)(=O)=O)C3)nc(C)n2c1C (configuration not stated)
cytotoxicity at 10 µM: -33%

CC(C)C(=O)Nc1ccc(C(O)Cn2nc(-c3cccs3)oc2=O)cc1 (configuration not stated)
cytotoxicity at 10 µM: -5.31%

CCN(C)c1ncnc2c1CCN(C(=O)NCc1cccnc1)CC2
cytotoxicity at 10 µM: -126%

CC1CCCCN1C(=O)Cn1cc(I)cn1 (configuration not stated)
cytotoxicity at 10 µM: 0.687%

Cc1n[nH]c(C)c1CC(=O)N1CCCN(C)C2(CCN(C)CC2)C1
cytotoxicity at 10 µM: 11.7%

CC(C)CNC(=O)c1cc2c(s1)CCN2Cc1cccnc1
cytotoxicity at 10 µM: -6.16%

CSCCC(Nc1nc(C)cc(C)n1)C(=O)NC1CCCC1 (configuration not stated)
cytotoxicity at 10 µM: -4.87%

CNC(=O)C1(c2cnccn2)CCCN1C(=O)c1ccccc1F (configuration not stated)
cytotoxicity at 10 µM: -17.1%

Cc1ccccc1C(C)NC(=O)CN1CCN(Cc2ccc(Br)s2)CC1 (configuration not stated)
cytotoxicity at 10 µM: 22.9%

CC(=O)Nc1cc(CN(C)C)ccc1C
cytotoxicity at 10 µM: -1.89%

N#Cc1cccc(N2CCC(CO)(CCCc3ccccc3)CC2)n1
cytotoxicity at 10 µM: -45.7%

O=C(c1ccc(S(=O)(=O)NC2CCC2)cc1)N1CC[C@H]2CNC[C@H]21
cytotoxicity at 10 µM: -13.5%

COCc1cc(O)nc(C2CCCN(Cc3ccc(F)cc3)C2)n1 (configuration not stated)
cytotoxicity at 10 µM: -9.88%

Cc1cc(-c2cc(N)c(=O)n(CC(=O)NC3CCCCC3)n2)c(C)o1
cytotoxicity at 10 µM: 6.79%

O=C1CCC2(CCOC2)CN1Cc1ccc2nsnc2c1 (configuration not stated)
cytotoxicity at 10 µM: -7.73%

CCCn1ccc2ccc(NC(=O)N(C)CCOC)cc21
cytotoxicity at 10 µM: 1.31%

COc1ccc(CCC(=O)Nc2ccncc2C)cc1
cytotoxicity at 10 µM: 16.1%

COC(=O)N1CCc2ccccc2C1C(=O)NCc1ccncc1 (configuration not stated)
cytotoxicity at 10 µM: -4.83%

CCOCCN(C)C(=O)Nc1cccc2c1CCN(CC)C2
cytotoxicity at 10 µM: -49.3%

NC(=O)NC(=O)CCN1CCC(C(=O)c2cc(F)ccc2F)CC1
cytotoxicity at 10 µM: 9.69%

COc1cccc(OCC(=O)NS(=O)(=O)c2ccc(C)s2)c1
cytotoxicity at 10 µM: -5.87%

CC1CCN(S(=O)(=O)N2CCCC(c3cccc(C(=O)O)c3)C2)CC1 (configuration not stated)
cytotoxicity at 10 µM: -13.3%

COCCS(=O)(=O)NC(C)c1ccccc1Cl (configuration not stated)
cytotoxicity at 10 µM: 5.53%

COc1nc(C)ccc1CNC(=O)NC(c1ncc(C)s1)C1CC1 (configuration not stated)
cytotoxicity at 10 µM: -2.3%

O=C(c1c(F)cccc1F)N1CCC[C@@H]1Cn1c(=O)oc2ccccc21
cytotoxicity at 10 µM: 4.42%

COC(=O)c1ccc(N(C(=O)c2cscn2)C(C)C)c(C)c1
cytotoxicity at 10 µM: 1.7%

O=C(CCc1ccc(-n2cnnn2)cc1)Nc1ccncc1
cytotoxicity at 10 µM: -11.2%

COCC1CN(Cc2sccc2C)Cc2nnn(CC3CC3)c21 (configuration not stated)
cytotoxicity at 10 µM: 4.35%
